Test results published in paper PMC3178738 (Bioconjugate chemistry, 2011).
Entries after “also recorded” stand apart in the source; their conditions may differ. Each block holds one substance with its values, some of them ahead of it.

Legend:
[1] = Stability of the aluminum chelates in PBS; type: physicochemical; conditions: chemical stability, pH 7.4, 37 °C
In short: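 Al–OH and Al–F chelates of the test chelator, made by reacting it with AlCl3 or AlF3, were incubated in PBS, pH 7.4, at 37 °C. Aluminum loss (demetalation) was followed by RP-HPLC at 3 h, 12 h and 24 h.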

[2] = animal studies, cited from earlier work

time stable in PBS [1]: over 24 h
Substance: AlF(NODA-MPAA) [compound 3]
loss of aluminum (demetalation) ([1]; 24 h, RP-HPLC): no detectable loss of aluminum; also recorded: no signs of demetalation

demetalation ([1]; 3 h, RP-HPLC): 23% | demetalation ([1]; 12 h, RP-HPLC): 61%
Substance: AlOH(NODA-MPAA) [compound 2]

Substance: NODA-MPAA-D-Lys(HSG)-D-Tyr-D-Lys(HSG)-NH2 [IMP485]
presence in the bone ([2]; kit formulated IMP485, supporting in vivo stability): negligible | clearance from the body ([2]; kit formulated IMP485): rapid clearance from the body via the kidneys
